According to ChEMBL document CHEMBL1126297, “Synthesis and evaluation of analogues of (Z)-1-(4-methoxyphenyl)-2-(3,4,5-trimethoxyphenyl)ethene as potential cytotoxic and antimitotic agents” (J Med Chem, 1992):

Tests used:
Assay type in all cases: functional
HT-29 = test: Cytotoxicity against human HT-29 colon cell line.; conditions: read-out: ED50 (the source's name)
Procedure, shortened: (§1)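 MTT colorimetric assay run in the Purdue Cell Culture Laboratory. Poorly water-soluble compounds were serially diluted in DMSO and added as 0.5 μL aliquots per well. Cells were incubated with compound for 6 days before MTT was added. […] The reported ED50 is the mean of two determinations.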

Bos taurus = species on record: Bos taurus; test: Inhibition of tubulin polymerization
Procedure, shortened: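 Bovine brain tubulin, purified to electrophoretic homogeneity, was preincubated at 37 °C with a range of compound concentrations and then chilled on ice. GTP was added and polymerization followed at 37 °C by turbidity at 350 nm. Extent was read at 20 min against two controls per experiment, and IC50 was determined graphically. Actives were run in ≥3 independent assays, inactives (IC50 > 40 μM) in ≥2.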

A549 = test: Compound was evaluated for cytotoxicity against human A-549 non-small cell lung cancer cell line.; conditions: read-out: ED50 (the source's name); procedure, shortened: as §1
MCF7 = test: Cytotoxicity against human MCF-7 breast cancer cell line.; conditions: read-out: ED50 (the source's name); procedure, shortened: as §1
SK-MEL-5 = test: Compound was evaluated for cytotoxicity against human SKMEL-5 melanoma cell line.; conditions: read-out: ED50 (the source's name); procedure, shortened: as §1
MLM = test: Cytotoxicity against human MLM melanoma cell line.; conditions: read-out: ED50 (the source's name); procedure, shortened: as §1

Row | IC50 (Bos taurus) | SMILES | EC50 (HT-29) | EC50 (A549) | EC50 (MCF7) | EC50 (SK-MEL-5) | EC50 (MLM)
1 | 15 µM | COc1ccc(Cc2cc(OC)c(OC)c(OC)c2)cc1 | 1300 nM | 1.5 µM | 1.9 µM | 1200 nM | 1.3 µM
2 | > 40 µM | COc1ccc(C(C#N)Cc2cc(OC)c(OC)c(OC)c2)cc1 (stereo not drawn) | 9400 nM | 11.5 µM | 14.3 µM | 6400 nM | 21.1 µM
3 | > 40 µM | CCN(CC)CCOC(=O)/C(=C/c1cccc(OC)c1)c1cc(OC)c(OC)c(OC)c1 | > 25000 nM | 7.7 µM | 10.4 µM | 6700 nM | > 25 µM
4 | > 40 µM | COc1ccc(CC2c3cc(OC)c(OC)c(OC)c3CCN2C)cc1 (stereo not drawn) | 9700 nM | 11.4 µM | 22.7 µM | 8800 nM | > 25 µM
5 | 10 µM | CCOc1ccc(CCc2cc(OC)c(OC)c(OC)c2)cc1 | 180 nM | 0.19 µM | 0.19 µM | 170 nM | 0.27 µM
6 | > 40 µM | COc1ccc2cc3n(c(=O)c2c1)CCc1c-3cc(OC)c(OC)c1OC | > 25000 nM | > 25 µM | > 25 µM | > 25000 nM | > 25 µM
7 | > 40 µM | CCN(CC)CCOC(=O)/C(=C/c1ccc(OC)cc1)c1cc(OC)c(OC)c(OC)c1 | 2800 nM | 1.8 µM | 2.1 µM | 2700 nM | > 25 µM
8 | > 40 µM | COc1ccc(/C(=C\c2cc(OC)c(OC)c(OC)c2)C(=O)O)cc1 | 5900 nM | 5.2 µM | 1.9 µM | 2300 nM | > 25 µM
9 | 2 µM | COc1cc(/C=C\c2ccc(C)cc2)cc(OC)c1OC | 2.3 nM | 0.00094 µM | 0.024 µM | 0.83 nM | 0.0066 µM
10 | > 40 µM | COc1ccc(/C=C/c2ccc(OC)c(OC)c2)cc1 | > 25000 nM | 11.7 µM | > 25 µM | > 25000 nM | > 25 µM
11 | > 40 µM | COc1ccc(C(=O)c2c3cc(OC)c(OC)c(OC)c3cc[n+]2C)cc1 | > 25000 nM | > 25 µM | > 25 µM | > 25000 nM | > 25 µM
12 | > 40 µM | COc1cc(/C=C/c2ccc(C(C)(C)C)cc2)cc(OC)c1OC | > 25000 nM | > 25 µM | > 25 µM | > 25000 nM | > 25 µM
13 | 7.4 µM | COc1ccc(C(=O)c2cc(OC)c(OC)c(OC)c2)cc1 | 1300 nM | 1.1 µM | 1.5 µM | 1200 nM | 1.3 µM
14 | 7.9 µM | COc1ccc(CCc2cc(OC)c(OC)c(OC)c2)cc1 | 2500 nM | 1.8 µM | 1.6 µM | 1400 nM | 1.8 µM
15 | > 40 µM | COc1ccc2c(ccc3cc(OC)c(OC)c(OC)c32)c1 | > 25000 nM | > 25 µM | > 25 µM | > 25000 nM | > 25 µM
16 | > 40 µM | COC(=O)/C(=C/c1ccc(OC)cc1)c1cc(OC)c(OC)c(OC)c1 | 500 nM | 1.1 µM | 2 µM | 6400 nM | 9.6 µM
17 | > 40 µM | COc1cccc(/C=C(/C(=O)O)c2cc(OC)c(OC)c(OC)c2)c1 | 120 nM | 0.025 µM | > 25 µM | 50 nM | > 25 µM
18 | 6 µM | CCCOc1ccc(/C=C\c2cc(OC)c(OC)c(OC)c2)cc1 | 28 nM | 0.039 µM | 0.66 µM | 14 nM | 0.065 µM
19 | > 40 µM | COc1ccc2c(c1)CN1CCc3c(cc(OC)c(OC)c3OC)C1C2 (stereo not drawn) | > 25000 nM | > 25 µM | > 25 µM | > 25000 nM | > 25 µM
20 | > 40 µM | COc1ccc(C2Cc3cc(OC)c(OC)c(OC)c3C2)cc1 (stereo not drawn) | 12800 nM | > 25 µM | > 25 µM | 19500 nM | > 25 µM

Row | IC50 (Bos taurus) | SMILES | EC50 (HT-29) | EC50 (A549) | EC50 (MCF7) | EC50 (SK-MEL-5) | EC50 (MLM)
21 | > 40 µM | COc1ccc(C(=O)c2nccc3c(OC)c(OC)c(OC)cc23)cc1 | > 25000 nM | > 25 µM | > 25 µM | > 25000 nM | > 25 µM
22 | > 40 µM | COc1cc(/C=C/c2ccc(SC)cc2)cc(OC)c1OC | 83 nM | 0.47 µM | 0.059 µM | 280 nM | 7.3 µM
23 | > 40 µM | COc1cc(CCc2ccc(OCCN(C)C)cc2)cc(OC)c1OC | 9800 nM | > 25 µM | 10.3 µM | 11400 nM | > 25 µM
24 | 21 µM | COc1cc(CCc2ccc(C)cc2)cc(OC)c1OC | 100 nM | 0.18 µM | 0.22 µM | 270 nM | 1.4 µM
25 | > 40 µM | COC(=O)/C(=C/c1cccc(OC)c1)c1cc(OC)c(OC)c(OC)c1 | 700 nM | 1.3 µM | 1.3 µM | 1500 nM | 15.5 µM
26 | > 40 µM | COC(=O)C(Cc1cc(OC)c(OC)c(OC)c1)c1ccc(OC)cc1 (stereo not drawn) | > 25000 nM | > 25 µM | > 25 µM | > 25000 nM | > 25 µM
27 | > 40 µM | COc1ccc(/C=C\c2cc(OC)c(OCc3ccccc3)c(OC)c2)cc1 | 950 nM | 1.04 µM | 1.92 µM | 610 nM | > 25 µM
28 | 24 µM | COc1ccc(/C=C\c2cc(OC)c(OC(C)=O)c(OC)c2)cc1 | 8700 nM | 21.5 µM | > 25 µM | 600 nM | > 25 µM
29 | 35 µM | CNC(=O)/C(=C/c1ccc(OC)cc1)c1cc(OC)c(OC)c(OC)c1 | 2600 nM | 2.4 µM | 5 µM | 2400 nM | 93 µM
30 | > 40 µM | COc1ccc(/C=C/c2cc(OC)c(OC(C)=O)c(OC)c2)cc1 | 11700 nM | 16.4 µM | 19.4 µM | 10200 nM | 21 µM
31 | > 40 µM | COc1ccc(/C=C/c2cc(OC)c(OCc3ccccc3)c(OC)c2)cc1 | 17800 nM | > 25 µM | > 25 µM | > 25000 nM | > 25 µM
32 | > 40 µM | COc1cc(/C=C\c2ccc(C(C)(C)C)cc2)cc(OC)c1OC | 880 nM | 1.02 µM | 1.57 µM | 210 nM | 4.32 µM
33 | 6.2 µM | COc1cc(/C=C\c2ccc(SC)cc2)cc(OC)c1OC | 0.0018 nM | 0.00019 µM | 0.0054 µM | 0.004 nM | 0.0033 µM
34 | > 40 µM | CCNC(=O)/C(=C/c1ccc(OC)cc1)c1cc(OC)c(OC)c(OC)c1 | 1800 nM | 3.4 µM | 3.7 µM | 7050 nM | > 25 µM
35 | > 40 µM | COc1ccc(C(O)c2cc(OC)c(OC)c(OC)c2)cc1 (stereo not drawn) | 1200 nM | 1.5 µM | 1.9 µM | 1500 nM | 16.8 µM
36 | > 40 µM | COc1ccc(C(Cc2cc(OC)c(OC)c(OC)c2)C(=O)O)cc1 (stereo not drawn) | 9400 nM | 14.3 µM | > 25 µM | 7400 nM | > 25 µM
37 | > 40 µM | CCCOc1ccc(CCc2cc(OC)c(OC)c(OC)c2)cc1 | 6400 nM | 7.2 µM | 3.9 µM | 6700 nM | 15 µM
38 | > 40 µM | COc1ccc(/C=C(/C(=O)O)c2cc(OC)c(OC)c(OC)c2)cc1 | 8400 nM | 13.9 µM | 12.8 µM | 9100 nM | > 25 µM
39 |  | COc1ccc(/C=C\c2cc(OC)c(OC)c(OC)c2)cc1O [COMBRETASTATIN A4] | 10 nM | 0.00032 µM | 0.0056 µM | 0.14 nM | 0.00043 µM

Row | SMILES | IC50 (Bos taurus) | EC50 (HT-29) | EC50 (A549) | EC50 (MCF7) | EC50 (SK-MEL-5) | EC50 (MLM)
40 | COc1cc(/C=C\c2ccc(C(C)C)cc2)cc(OC)c1OC | 12 µM | 2400 nM |  | 1.4 µM |  | 
41 | COc1ccc(/C=C\c2cc(OC)c(OC)c(OC)c2)cc1 | 2.5 µM | 2600 nM |  |  | 2600 nM | 1.6 µM
42 | COc1cc2ccc3c(OC)cccc3c2c(OC)c1OC | > 40 µM | 9300 nM | > 25 µM | 14.6 µM | 12000 nM | > 25 µM
43 | COc1cc(/C=C/c2ccc(C(C)C)cc2)cc(OC)c1OC | > 40 µM | 6800 nM | 9.8 µM | 18.4 µM | 11100 nM | > 25 µM
44 | COc1ccc2ccc3cc(OC)c(OC)c(OC)c3c2c1 | > 40 µM | 1100 nM | > 25 µM | > 25 µM | 12500 nM | > 25 µM
45 | COc1cc2ccc3cccc(OC)c3c2c(OC)c1OC | > 40 µM | 1900 nM | 5.7 µM | 1.8 µM | 1300 nM | 21.4 µM
46 | CCOc1ccc(/C=C\c2cc(OC)c(OC)c(OC)c2)cc1 | 2.7 µM | 1800 nM | 1.6 µM | 9.6 µM | 2500 nM | 
47 | CCOc1ccc(/C=C/c2cc(OC)c(OC)c(OC)c2)cc1 | > 40 µM | 1490 nM |  | 7.5 µM | 1170 nM | 
